Published values gathered from unrelated publications.
Protocols differ between the studies behind these lines.
Target: Serine/threonine-protein kinase PAK 1 (PAK1, Homo sapiens, UniProt Q13153)

COc1ncccc1-c1cnn2ccc(N3CCN(C(=O)OC(C)C)CC3)nc12
remaining binding (binding; competition with immobilised ligand; 1 µM): 100%

COc1cc(Nc2ncc(F)c(Nc3ccc4c(n3)NC(=O)C(C)(C)O4)n2)cc(OC)c1OC
inhibition (binding; competition with immobilised ligand; 10 µM): 91%

N#CC1(c2ccccn2)CCN(Cc2cc(C(=O)O)c(=O)n3ccccc23)CC1
remaining binding (cell-free assay; competition with immobilised ligand; 1 µM): 86%

C#Cc1n[nH]c2c(-c3cn([C@@H](C)c4ccccc4)c(=O)[nH]c3=O)cc(F)cc12
inhibition (enzyme activity; inhibitor; 0.1 µM): 5.7%

Cn1cc(-c2cc(F)cc(N3CCn4c(cc5c4CCCC5)C3=O)c2CO)cc(Nc2ccc(N3CCN(C4COC4)CC3)cn2)c1=O
inhibition (enzyme activity; inhibitor; 0.1 µM): 5%

O=c1[nH]c2ccccc2n1C1CCN(Cc2ccc(-c3[nH]c4cc5ncnc5cc4nc3-c3ccccc3)cc2)CC1
remaining signal (cell-free assay; 0.5 µM): 90.6%

Cc1nn(C)cc1-c1nc2c(N3CCN(Cc4ccc(Cl)cc4)CC3)c(Cl)cnc2[nH]1
remaining binding (binding; competition with immobilised ligand; 1 µM): 100%

C#Cc1n[nH]c2c(-c3cn(C(C)c4ccccn4)c(=O)[nH]c3=O)cc(F)cc12 (centres unmarked)
inhibition (enzyme activity; inhibitor; 1 µM): 3.4%

Nc1ncc(-c2nc(N3CCOCC3)nc(N3CCOCC3)n2)c(C(F)F)n1
remaining binding (binding; competition with immobilised ligand; 10 µM): 63%

Cn1cc(-c2cccc(N3CCc4c(sc5c4CC(C)(C)C5)C3=O)c2CO)cc(Nc2ccncn2)c1=O
inhibition (enzyme activity; inhibitor; 1 µM): 9%

Cn1cncc1[C@@](O)(COc1ccc(C#N)cc1-c1ccc(OC(F)(F)F)cc1)c1ccc(C#N)cc1
remaining binding (cell-free assay; competition with immobilised ligand; 1 µM): 100%
